A word on the IC50: it is the concentration needed to halve the response being measured. A low value points to greater potency. What is called Ki is a dissociation constant, usually derived from enzyme kinetics or from competition with a known ligand. Read a high Ki as weaker binding.

This is an account of results in ChEMBL document CHEMBL1132220 (J Med Chem, 1999).

One assay addresses Somatostatin receptor. As to the kind of experiment: Antagonism of in vitro SRIF inhibition of GH release in rat in vitro pituitary cell assay. Particulars: pituitary gland cell. The class given is functional, cell-based. An outline of the steps: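 Dispersed adult male rat anterior pituitary cells (trypsin/DNase), about 200 000 cells/well, cultured 4–5 days at 37 °C. GH measured by double-antibody RIA. IC50 versus SRIF, mean ± SEM of n dose–response curves.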

Assay [1] concerns the target Somatostatin receptor type 1 (Homo sapiens, UniProt P30872). Briefly: The compound was tested for binding affinity against human Somatostatin receptor type 1. A digest of the protocol: (§1)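 Membranes from CHO-K1 cells transfected with the cloned human receptor. Terminated by filtration on PEI-soaked GF/C filters. Nonspecific binding defined with 1.0 μM SRIF. Mean ± SEM; single values are from one experiment.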

The target in assay [2] is Somatostatin receptor type 2 (Homo sapiens, UniProt P30874). As to the kind of experiment: The compound was tested for binding affinity against human Somatostatin receptor type 2. An outline of the steps: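 Membranes from CHO-K1 cells transfected with the cloned human sst2. Incubated 30 min at 37 °C with 0.05 nM [125I]MK-678 in HEPES pH 7.4 with BSA, MgCl2, Trasylol, bacitracin and PMSF. Filtration on PEI-soaked GF/C filters. Nonspecific binding defined with 1.0 μM SRIF. Mean ± SEM; single values are from one experiment.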

Assay [3] deals with Somatostatin receptor type 3 (Homo sapiens, UniProt P32745). Briefly: The compound was tested for binding affinity against human Somatostatin receptor type 3. A digest of the protocol: (§2)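 CHO-K1 cells stably transfected (calcium phosphate) with cloned human sst3 or sst4. Membranes made in ice-cold 50 mM Tris-HCl, resuspended in 10 mM Tris-HCl, then incubated 30 min at 37 °C with 0.05 nM [125I]Tyr11-SRIF in HEPES pH 7.4 with BSA, MgCl2 and protease inhibitors. Filtered on GF/C; nonspecific binding with 1.0 µM SRIF. Mean ± SEM, or one experiment.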

The target of assay [4] is Somatostatin receptor type 4 (Homo sapiens, UniProt P31391). Briefly: The compound was tested for binding affinity against human Somatostatin receptor type 4. A digest of the protocol: as §2
Assay [5] addresses Somatostatin receptor type 5 (Homo sapiens, UniProt P35346). As to the kind of experiment: The compound was tested for binding affinity against human Somatostatin receptor type 5. An outline of the steps:
as §1

Chain of Somatostatin receptor type 2 (P30874 whole entry): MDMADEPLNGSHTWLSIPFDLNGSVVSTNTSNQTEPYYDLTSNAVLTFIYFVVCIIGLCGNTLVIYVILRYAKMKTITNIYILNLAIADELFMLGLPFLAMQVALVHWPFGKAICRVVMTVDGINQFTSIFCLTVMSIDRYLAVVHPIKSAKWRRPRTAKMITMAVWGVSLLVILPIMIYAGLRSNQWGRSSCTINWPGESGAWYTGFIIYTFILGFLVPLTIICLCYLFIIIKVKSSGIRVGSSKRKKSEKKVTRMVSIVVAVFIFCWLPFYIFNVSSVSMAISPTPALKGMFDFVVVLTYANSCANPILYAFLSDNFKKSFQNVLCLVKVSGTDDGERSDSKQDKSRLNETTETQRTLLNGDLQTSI
Chain of Somatostatin receptor type 3 (P32745 whole entry): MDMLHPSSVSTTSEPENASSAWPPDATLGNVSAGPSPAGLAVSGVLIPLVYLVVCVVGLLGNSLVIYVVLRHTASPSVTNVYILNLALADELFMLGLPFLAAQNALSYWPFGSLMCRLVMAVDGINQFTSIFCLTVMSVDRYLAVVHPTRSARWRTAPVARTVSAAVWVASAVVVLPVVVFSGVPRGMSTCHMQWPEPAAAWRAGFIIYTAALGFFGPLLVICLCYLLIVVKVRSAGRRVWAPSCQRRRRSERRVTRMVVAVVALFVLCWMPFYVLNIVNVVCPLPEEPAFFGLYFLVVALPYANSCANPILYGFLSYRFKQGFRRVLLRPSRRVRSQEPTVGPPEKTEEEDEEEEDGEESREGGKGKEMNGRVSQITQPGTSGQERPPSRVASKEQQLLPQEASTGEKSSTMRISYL
Chain of Somatostatin receptor type 4 (P31391 whole entry): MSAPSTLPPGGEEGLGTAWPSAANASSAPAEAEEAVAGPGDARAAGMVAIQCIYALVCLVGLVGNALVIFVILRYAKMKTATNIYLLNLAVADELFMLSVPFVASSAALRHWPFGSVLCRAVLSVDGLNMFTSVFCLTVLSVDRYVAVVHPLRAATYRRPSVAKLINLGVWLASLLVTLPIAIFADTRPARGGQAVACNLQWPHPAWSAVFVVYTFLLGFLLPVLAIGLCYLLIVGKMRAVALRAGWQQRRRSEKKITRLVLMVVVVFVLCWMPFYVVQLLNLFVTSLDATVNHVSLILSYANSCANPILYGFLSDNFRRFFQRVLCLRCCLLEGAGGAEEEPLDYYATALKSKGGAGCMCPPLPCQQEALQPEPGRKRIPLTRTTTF
Chain of Somatostatin receptor type 1 (P30872 whole entry): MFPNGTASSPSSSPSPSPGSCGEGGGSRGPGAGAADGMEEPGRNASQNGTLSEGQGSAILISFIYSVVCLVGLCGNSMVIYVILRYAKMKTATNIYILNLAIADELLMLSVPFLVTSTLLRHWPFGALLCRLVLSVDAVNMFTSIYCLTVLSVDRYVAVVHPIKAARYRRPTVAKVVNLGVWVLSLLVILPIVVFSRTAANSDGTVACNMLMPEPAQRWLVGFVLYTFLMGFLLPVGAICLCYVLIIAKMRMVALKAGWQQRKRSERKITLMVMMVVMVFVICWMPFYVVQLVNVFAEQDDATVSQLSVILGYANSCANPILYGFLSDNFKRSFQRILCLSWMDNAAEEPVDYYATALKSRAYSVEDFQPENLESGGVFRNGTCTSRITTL
Chain of Somatostatin receptor type 5 (P35346 whole entry): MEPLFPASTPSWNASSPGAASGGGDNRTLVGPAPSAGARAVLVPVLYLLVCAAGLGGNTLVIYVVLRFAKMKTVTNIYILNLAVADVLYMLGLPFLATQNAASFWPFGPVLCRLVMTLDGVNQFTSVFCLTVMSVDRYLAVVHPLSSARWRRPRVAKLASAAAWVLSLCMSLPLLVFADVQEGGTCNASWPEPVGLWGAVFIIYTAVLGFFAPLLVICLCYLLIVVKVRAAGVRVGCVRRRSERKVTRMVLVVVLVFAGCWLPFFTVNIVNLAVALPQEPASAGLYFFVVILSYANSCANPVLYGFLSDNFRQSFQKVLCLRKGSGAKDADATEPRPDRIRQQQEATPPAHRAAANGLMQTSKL

Compound `CC(C)[C@H]1NC(=O)[C@H](CCCCN)NC(=O)[C@@H](Cc2c[nH]c3ccccc23)NC(=O)[C@H](Cc2cccnc2)NC(=O)[C@@H](NC(=O)[C@@H](N)Cc2ccc(I)cc2)CSSC[C@H](C(=O)N[C@@H](Cc2ccc(I)cc2)C(N)=O)NC1=O` came in with an IC50 against Somatostatin receptor of 4 nM.

Regarding `CC[C@H](C)[C@H]1NC(=O)[C@H](CCCCN)NC(=O)[C@@H](Cc2c[nH]c3ccccc23)NC(=O)[C@H](Cc2ccc(O)cc2)NC(=O)[C@@H](NC(=O)[C@@H](N)Cc2ccc(-c3ccccc3)cc2)CSSC[C@@H](C(=O)N[C@@H](Cc2ccc(-c3ccccc3)cc2)C(N)=O)NC1=O`, at Somatostatin receptor, the IC50 worked out at 2110 nM.

The compound `CC(C)[C@H]1NC(=O)[C@H](CCCCN)NC(=O)[C@@H](Cc2c[nH]c3ccccc23)NC(=O)[C@H](Cc2cccnc2)NC(=O)[C@@H](NC(=O)[C@@H](N)Cc2ccc(C#N)cc2)CSSC[C@H](C(=O)N[C@@H](Cc2ccc(C#N)cc2)C(N)=O)NC1=O` gave an IC50 at Somatostatin receptor of 51 nM.

Consider `CC(C)[C@H]1NC(=O)[C@H](CCCCN)NC(=O)[C@@H](Cc2c[nH]c3ccccc23)NC(=O)[C@H](Cc2cccnc2)NC(=O)[C@@H](NC(=O)[C@@H](N)Cc2ccc3ccccc3c2)CSSC[C@H](C(=O)N[C@@H](Cc2ccc(F)cc2)C(N)=O)NC1=O`, for which the IC50 on Somatostatin receptor is 150 nM.

In turn, `CC(C)[C@H]1NC(=O)[C@H](CCCCN)NC(=O)[C@@H](Cc2c[nH]c3ccccc23)NC(=O)[C@H](Cc2cccnc2)NC(=O)[C@@H](NC(=O)[C@@H](N)Cc2cccc(F)c2)CSSC[C@H](C(=O)N[C@@H](Cc2cccc(F)c2)C(N)=O)NC1=O` showed an IC50 on Somatostatin receptor of 77 nM.

Turning to `CC(C)[C@H]1NC(=O)[C@H](CCCCN)NC(=O)[C@@H](Cc2c[nH]c3ccccc23)NC(=O)[C@H](Cc2cccnc2)NC(=O)[C@@H](NC(=O)[C@@H](N)Cc2ccc(F)cc2)CSSC[C@H](C(=O)N[C@@H](Cc2ccc(F)cc2)C(N)=O)NC1=O`, the IC50 at Somatostatin receptor worked out at 87 nM.

At Somatostatin receptor, `NCCCC[C@@H]1NC(=O)[C@@H](Cc2c[nH]c3ccccc23)NC(=O)[C@H](Cc2cccnc2)NC(=O)[C@@H](NC(=O)[C@@H](N)Cc2ccc3ccccc3c2)CSSC[C@@H](C(=O)N[C@@H](Cc2ccc3ccccc3c2)C(N)=O)NC(=O)CNC1=O` registered an IC50 of 1510 nM.

As for `CC(C)C[C@@H]1NC(=O)[C@H](CCCCN)NC(=O)[C@@H](Cc2c[nH]c3ccccc23)NC(=O)[C@H](Cc2cccnc2)NC(=O)[C@@H](NC(=O)[C@@H](N)Cc2ccc3ccccc3c2)CSSC[C@@H](C(=O)N[C@@H](Cc2ccc3ccccc3c2)C(N)=O)NC1=O`, the IC50 against Somatostatin receptor was found to be 48 nM.

`CC(C)[C@H]1NC(=O)[C@H](CCCCN)NC(=O)[C@@H](Cc2c[nH]c3ccccc23)NC(=O)[C@H](Cc2cccnc2)NC(=O)[C@@H](NC(=O)[C@H](N)Cc2ccc(F)cc2)CSSC[C@H](C(=O)N[C@H](Cc2ccc(F)cc2)C(N)=O)NC1=O` registered an IC50 on Somatostatin receptor of 74 nM.

`CC(C)[C@H]1NC(=O)[C@H](CCCCN)NC(=O)[C@@H](Cc2c[nH]c3ccccc23)NC(=O)[C@H](Cc2cccnc2)NC(=O)[C@@H](NC(=O)[C@@H](N)Cc2ccc3ccccc3c2)CSSC[C@H](C(=O)N[C@H](C(N)=O)C(c2ccccc2)c2ccccc2)NC1=O` showed an IC50 at Somatostatin receptor of 91 nM. This IC50 and that of the compound before are within 1.5-fold of each other.

For the compound `CC(C)[C@H]1NC(=O)[C@H](CCCCN)NC(=O)[C@@H](Cc2c[nH]c3ccccc23)NC(=O)[C@H](Cc2cccnc2)NC(=O)[C@@H](NC(=O)[C@@H](N)Cc2c(F)c(F)c(F)c(F)c2F)CSSC[C@H](C(=O)N[C@@H](Cc2c(F)c(F)c(F)c(F)c2F)C(N)=O)NC1=O`, the IC50 at Somatostatin receptor is recorded as 292 nM.

`C[C@@H]1NC(=O)[C@H](CCCCN)NC(=O)[C@@H](Cc2c[nH]c3ccccc23)NC(=O)[C@H](Cc2cccnc2)NC(=O)[C@@H](NC(=O)[C@@H](N)Cc2ccc3ccccc3c2)CSSC[C@@H](C(=O)N[C@@H](Cc2ccc3ccccc3c2)C(N)=O)NC1=O`: the IC50 on Somatostatin receptor stood at 425 nM.

`CC(C)[C@H]1NC(=O)[C@H](CCCCN)NC(=O)[C@@H](Cc2c[nH]c3ccccc23)NC(=O)[C@H](Cc2cccnc2)NC(=O)[C@@H](NC(=O)[C@@H](N)Cc2ccc3ccccc3c2)CSSC[C@H](C(=O)N[C@@H](Cc2ccc3ccccc3c2)C(N)=O)NC1=O` gave an IC50 against Somatostatin receptor of 15 nM.

On Somatostatin receptor, `CC(C)[C@H]1NC(=O)[C@H](CCCCN)NC(=O)[C@@H](Cc2c[nH]c3ccccc23)NC(=O)[C@H](Cc2cccnc2)NC(=O)[C@@H](NC(=O)[C@@H](N)Cc2ccc(F)cc2)CSSC[C@H](C(=O)N[C@@H](Cc2ccc3ccccc3c2)C(N)=O)NC1=O` returned an IC50 of 6.5 nM.

Regarding `CC(C)[C@H]1NC(=O)[C@H](CCCCN)NC(=O)[C@@H](Cc2c[nH]c3ccccc23)NC(=O)[C@H](Cc2ccccn2)NC(=O)[C@@H](NC(=O)[C@@H](N)Cc2c(F)c(F)c(F)c(F)c2F)CSSC[C@H](C(=O)N[C@@H](Cc2c(F)c(F)c(F)c(F)c2F)C(N)=O)NC1=O`, at Somatostatin receptor, the IC50 was determined as 765 nM. This IC50 lies about 120-fold higher than the previous one.

In the case of `CC(C)[C@H]1NC(=O)[C@H](CCCCN)NC(=O)[C@@H](Cc2c[nH]c3ccccc23)NC(=O)[C@H](Cc2cccnc2)NC(=O)[C@@H](NC(=O)[C@@H](N)Cc2ccc(Cl)cc2)CSSC[C@H](C(=O)N[C@@H](Cc2ccc3ccccc3c2)C(N)=O)NC1=O`, the IC50 on Somatostatin receptor was 2.6 nM.

`CC(C)[C@H]1NC(=O)[C@H](CCCCN)NC(=O)[C@@H](Cc2c[nH]c3ccccc23)NC(=O)[C@H](Cc2cccnc2)NC(=O)[C@@H](NC(=O)[C@@H](N)Cc2ccc(Br)cc2)CSSC[C@H](C(=O)N[C@@H](Cc2ccc(Br)cc2)C(N)=O)NC1=O`: the IC50 at Somatostatin receptor is 2.7 nM. This IC50 and that of the compound before are within 1.5-fold of each other.

In the case of `CC(C)[C@H]1NC(=O)[C@H](CCCCN)NC(=O)[C@@H](Cc2c[nH]c3ccccc23)NC(=O)[C@H](Cc2cccnc2)NC(=O)[C@@H](NC(=O)[C@@H](N)Cc2ccccc2F)CSSC[C@H](C(=O)N[C@@H](Cc2ccccc2F)C(N)=O)NC1=O`, at Somatostatin receptor, the IC50 is reported as 114 nM.

In turn, `C[C@@H](O)[C@@H]1NC(=O)[C@H](CCCCN)NC(=O)[C@@H](Cc2c[nH]c3ccccc23)NC(=O)[C@H](Cc2ccccc2)NC(=O)[C@@H](NC(=O)[C@@H](N)Cc2ccc(Cl)cc2)CSSC[C@@H](C(=O)N[C@@H](Cc2ccc3ccccc3c2)C(N)=O)NC1=O` returned an IC50 against Somatostatin receptor of 1.4 nM. Compared with the last compound, the IC50 is about 81-fold lower.

Turning to `CC(C)[C@H]1NC(=O)[C@H](CCCCN)NC(=O)[C@@H](Cc2c[nH]c3ccccc23)NC(=O)[C@H](Cc2cccnc2)NC(=O)[C@@H](NC(=O)[C@@H](N)Cc2ccc(Cl)cc2)CSSC[C@H](C(=O)N[C@@H](Cc2ccc(Cl)cc2)C(N)=O)NC1=O`, at Somatostatin receptor, the IC50 stood at 3 nM.

For `CC(C)[C@H]1NC(=O)[C@H](CCCCN)NC(=O)[C@@H](Cc2c[nH]c3ccccc23)NC(=O)[C@H](Cc2c[nH]cn2)NC(=O)C(NC(=O)[C@@H](N)Cc2ccc(F)cc2)CSSCC(C(=O)N[C@@H](Cc2ccc(F)cc2)C(N)=O)NC1=O` (stereo in doubt), the Ki turned out to be 1950 nM in assay [1]; 31 nM in assay [2]; 269 nM in assay [3]; 847 nM in assay [4]; 173 nM in assay [5].

As for `CC(C)[C@H]1NC(=O)[C@H](CCCCN)NC(=O)[C@@H](Cc2c[nH]c3ccccc23)NC(=O)[C@H](Cc2c[nH]cn2)NC(=O)C(NC(=O)[C@@H](N)Cc2cccc(F)c2)CSSCC(C(=O)N[C@@H](Cc2cccc(F)c2)C(N)=O)NC1=O` (stereo in doubt), the Ki in assay [1] was 60 nM; in assay [2], 103 nM; in assay [3], 397 nM; in assay [4] it was more than 1000 nM; in assay [5] it was 734 nM.
